Paper PMC3536955 (Osteoporosis International, 2012)

Columns and labels:
Type in all cases: in vivo, postmenopausal Japanese women
[1] = Pharmacokinetics: plasma teriparatide acetate concentration
Procedure, shortened: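 Plasma was sampled before and at 15, 30, 45, 60, 90, 120, 180, 240, 360 and 720 min after one s.c. injection at 0800 h in postmenopausal women. Drug was assayed with a rat PTH IRMA kit (range 10 to 1,000 pg/mL). Cmax, AUClast, AUCinf, Tmax and T1/2 were derived for active-dose recipients only. Concentrations are given as mean ± SD.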

intact PTH = experiment: Serum intact PTH; settings: n = 10
Procedure, shortened: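 Intact PTH in serum was measured by electrochemiluminescence immunoassay. Postmenopausal women aged 60–79 y were randomised double-blind to placebo or a single s.c. dose, given at 0800 h straight after baseline sampling. Blood was drawn at 15, 30, 45, 60, 90, 120, 180, 240, 360 and 720 min, then mornings of days 2, 4, 6, 8, 11, 13 and 15. Baseline median and follow-up distribution were reported.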

[2] = test system: 1,25-Dihydroxy vitamin D (1,25(OH)2D); experiment: Serum 1,25; settings: n = 10
Procedure, shortened: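 Serum 1,25(OH)2D was measured by radio receptor assay (inter-assay CV 11.3–13.2 %), with each participant's samples in a single batch. Women aged 60–79 y received one s.c. injection or placebo at 0800 h after baseline blood, in a double-blind randomised design. Sampling ran from 15–720 min and on mornings of days 2, 4, 6, 8, 11, 13 and 15. Median baseline and follow-up distribution were tabulated.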

osteocalcin = experiment: Bone formation marker serum osteocalcin; settings: n = 10
Procedure, shortened: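 Women aged 60–79 y were randomised double-blind to placebo or one s.c. injection at 0800 h, given after baseline blood. Serum was sampled 15–720 min post-dose, then each morning on days 2, 4, 6, 8, 11, 13 and 15. Osteocalcin was measured by BGP-IRMA (inter-assay CV 4.7–7.6 %), in a single batch per participant. Values were summarised as baseline median and follow-up distribution.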

P1NP = experiment: Bone formation marker serum P1NP; settings: n = 10
Procedure, shortened: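 Randomised, double-blind, placebo-controlled trial in women aged 60–79 y. A single s.c. dose was given at 0800 h after baseline sampling. Serum was drawn 15–720 min post-dose and on mornings of days 2, 4, 6, 8, 11, 13 and 15. P1NP was measured by radioimmunoassay (inter-assay CV 2.7–5.0 %), with each subject's samples in one batch. Median baseline and follow-up distribution were reported.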

[3] = test system: Serum cross-linked N-telopeptide of type I collagen (NTX); experiment: Bone resorption marker serum NTX; settings: n = 10
Procedure, shortened: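 Serum NTX was measured by ELISA (inter-assay CV 6.9–11.1 %), with all of a participant's samples run together. The trial was a placebo-controlled, double-blind, single-centre study in postmenopausal women aged 60–79 y, each given one s.c. injection after 0800 h baseline sampling. Blood was taken at 15–720 min and on mornings of days 2–15. Baseline median and follow-up distribution were tabulated.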

[4] = test system: urinary cross-linked C-telopeptide of type I collagen (CTX); experiment: Bone resorption marker urinary CTX; settings: n = 10
Procedure, shortened: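 Urine was collected at baseline (0800 h), at 120, 240, 360 and 720 min after a single s.c. injection, and on mornings of days 2, 4, 6, 8, 11, 13 and 15. Subjects were postmenopausal women aged 60–79 y in a randomised, double-blind, placebo-controlled design. CTX was measured by ELISA (inter-assay CV 2.4–9.0 %), with each participant's samples in one batch. Median and distribution were summarised.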

[5] = Safety: adverse events after injection
Procedure, shortened: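 Adverse events were recorded after a single s.c. injection of drug or identical-looking placebo in a randomised, double-blind study of postmenopausal women aged 60–79 y, with 10 per group. Events and abnormal laboratory changes were coded by MedDRA/J version 9.0 by system organ class and preferred term, and classified as adverse drug reactions where applicable. Follow-up lasted until day 15.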

[6] = 4 to 15 days, 28.2 μg single s.c.
[7] = 4 to 15 days, 56.5 μg single s.c.

CC[C@H](C)[C@H](NC(=O)[C@H](CCC(=O)O)NC(=O)[C@H](CO)NC(=O)[C@@H](NC(=O)[C@@H](N)CO)C(C)C)C(=O)N[C@@H](CCC(N)=O)C(=O)N[C@@H](CC(C)C)C(=O)N[C@@H](CCSC)C(=O)N[C@@H](Cc1cnc[nH]1)C(=O)N[C@@H](CC(N)=O)C(=O)N[C@@H](CC(C)C)C(=O)NCC(=O)N[C@@H](CCCCN)C(=O)N[C@@H](Cc1cnc[nH]1)C(=O)N[C@@H](CC(C)C)C(=O)N[C@@H](CC(N)=O)C(=O)N[C@@H](CO)C(=O)N[C@@H](CCSC)C(=O)N[C@@H](CCC(=O)O)C(=O)N[C@@H](CCCN=C(N)N)C(=O)N[C@H](C(=O)N[C@@H](CCC(=O)O)C(=O)N[C@@H](Cc1c[nH]c2ccccc12)C(=O)N[C@@H](CC(C)C)C(=O)N[C@@H](CCCN=C(N)N)C(=O)N[C@@H](CCCCN)C(=O)N[C@@H](CCCCN)C(=O)N[C@@H](CC(C)C)C(=O)N[C@@H](CCC(N)=O)C(=O)N[C@@H](CC(=O)O)C(=O)N[C@H](C(=O)N[C@@H](Cc1cnc[nH]1)C(=O)N[C@@H](CC(N)=O)C(=O)N[C@@H](Cc1ccccc1)C(=O)O)C(C)C)C(C)C [teriparatide]
Tmax ([1]; female, human, sc): 1 h
AUC(0-inf) ([1]; female, human, sc, 28.2 ug): 0.468 ng·h/mL
AUC(0-inf) ([1]; female, human, sc, 56.5 ug): 0.879 ng·h/mL
AUC(0-t) ([1]; female, human, sc, 56.5 ug): 0.832 ng·h/mL
time after injection at which teriparatide concentration disappeared ([1]; single s.c. injection 28.2 or 56.5 μg): 6 h
Intact-PTH, Max (intact PTH; 2 to 24 h, 28.2 μg single s.c.): 66.0 pg/mL
Intact-PTH, Median (intact PTH; 2 to 24 h, 28.2 μg single s.c.): 34.5 pg/mL
Intact-PTH, Min (intact PTH; 2 to 24 h, 28.2 μg single s.c.): 17.0 pg/mL
Intact-PTH, Max (intact PTH; 2 to 24 h, 56.5 μg single s.c.): 65.0 pg/mL
Intact-PTH, Median (intact PTH; 2 to 24 h, 56.5 μg single s.c.): 35.0 pg/mL
Intact-PTH, Min (intact PTH; 2 to 24 h, 56.5 μg single s.c.): 18.0 pg/mL
Intact-PTH, Max (intact PTH; [6]): 64.0 pg/mL
Intact-PTH, Median (intact PTH; [6]): 45.5 pg/mL
Intact-PTH, Min (intact PTH; [6]): 25.0 pg/mL
Intact-PTH, Max (intact PTH; [7]): 109.0 pg/mL
Intact-PTH, Median (intact PTH; [7]): 49.0 pg/mL
Intact-PTH, Min (intact PTH; [7]): 26.0 pg/mL
1,25(OH)2D, Max ([2]; 2 to 24 h, 28.2 μg single s.c.): 118.0 pg/mL
1,25(OH)2D, Median ([2]; 2 to 24 h, 28.2 μg single s.c.): 67.5 pg/mL
1,25(OH)2D, Min ([2]; 2 to 24 h, 28.2 μg single s.c.): 37.0 pg/mL
1,25(OH)2D, Max ([2]; 2 to 24 h, 56.5 μg single s.c.): 136.0 pg/mL
1,25(OH)2D, Median ([2]; 2 to 24 h, 56.5 μg single s.c.): 70.5 pg/mL
1,25(OH)2D, Min ([2]; 2 to 24 h, 56.5 μg single s.c.): 33.0 pg/mL
1,25(OH)2D, Max [2, 6]: 99.0 pg/mL
1,25(OH)2D, Median [2, 6]: 56.0 pg/mL
1,25(OH)2D, Min [2, 6]: 21.0 pg/mL
1,25(OH)2D, Max [2, 7]: 94.0 pg/mL
1,25(OH)2D, Median [2, 7]: 54.0 pg/mL
1,25(OH)2D, Min [2, 7]: 18.0 pg/mL
Serum osteocalcin, Max (osteocalcin; 2 to 24 h, 28.2 μg single s.c.): 12.7 ng/mL
Serum osteocalcin, Median (osteocalcin; 2 to 24 h, 28.2 μg single s.c.): 7.6 ng/mL
Serum osteocalcin, Min (osteocalcin; 2 to 24 h, 28.2 μg single s.c.): 4.6 ng/mL
Serum osteocalcin, Max (osteocalcin; 2 to 24 h, 56.5 μg single s.c.): 16.7 ng/mL
Serum osteocalcin, Median (osteocalcin; 2 to 24 h, 56.5 μg single s.c.): 7.4 ng/mL
Serum osteocalcin, Min (osteocalcin; 2 to 24 h, 56.5 μg single s.c.): 3.2 ng/mL
Serum osteocalcin, Max (osteocalcin; [6]): 12.2 ng/mL
Serum osteocalcin, Median (osteocalcin; [6]): 8.1 ng/mL
Serum osteocalcin, Min (osteocalcin; [6]): 4.6 ng/mL
Serum osteocalcin, Max (osteocalcin; [7]): 17.9 ng/mL
Serum osteocalcin, Median (osteocalcin; [7]): 7.9 ng/mL
Serum osteocalcin, Min (osteocalcin; [7]): 4.3 ng/mL
Serum P1NP, Max (P1NP; 2 to 24 h, 28.2 μg single s.c.): 77.4 ng/mL
Serum P1NP, Median (P1NP; 2 to 24 h, 28.2 μg single s.c.): 47.4 ng/mL
Serum P1NP, Min (P1NP; 2 to 24 h, 28.2 μg single s.c.): 28.0 ng/mL
Serum P1NP, Max (P1NP; 2 to 24 h, 56.5 μg single s.c.): 101.0 ng/mL
Serum P1NP, Median (P1NP; 2 to 24 h, 56.5 μg single s.c.): 49.1 ng/mL
Serum P1NP, Min (P1NP; 2 to 24 h, 56.5 μg single s.c.): 13.0 ng/mL
Serum P1NP, Max (P1NP; [6]): 80.2 ng/mL
Serum P1NP, Median (P1NP; [6]): 53.5 ng/mL
Serum P1NP, Min (P1NP; [6]): 30.7 ng/mL
Serum P1NP, Max (P1NP; [7]): 118.0 ng/mL
Serum P1NP, Median (P1NP; [7]): 56.9 ng/mL
Serum P1NP, Min (P1NP; [7]): 18.3 ng/mL
Serum NTX, Max ([3]; 2 to 24 h, 28.2 μg single s.c.): 21.7 nM BCE/L
Serum NTX, Median ([3]; 2 to 24 h, 28.2 μg single s.c.): 14.2 nM BCE/L
Serum NTX, Min ([3]; 2 to 24 h, 28.2 μg single s.c.): 9.2 nM BCE/L
Serum NTX, Max ([3]; 2 to 24 h, 56.5 μg single s.c.): 27.7 nM BCE/L
Serum NTX, Median ([3]; 2 to 24 h, 56.5 μg single s.c.): 13.8 nM BCE/L
Serum NTX, Min ([3]; 2 to 24 h, 56.5 μg single s.c.): 7.2 nM BCE/L
Serum NTX, Max [3, 6]: 20.4 nM BCE/L
Serum NTX, Median [3, 6]: 13.2 nM BCE/L
Serum NTX, Min [3, 6]: 7.2 nM BCE/L
Serum NTX, Max [3, 7]: 20.6 nM BCE/L
Serum NTX, Median [3, 7]: 10.7 nM BCE/L
Serum NTX, Min [3, 7]: 7.5 nM BCE/L
Urinary CTX, Max ([4]; 2 to 24 h, 28.2 μg single s.c.): 958.0 µg/mmol
Urinary CTX, Median ([4]; 2 to 24 h, 28.2 μg single s.c.): 402.5 µg/mmol
Urinary CTX, Min ([4]; 2 to 24 h, 28.2 μg single s.c.): 192.0 µg/mmol
Urinary CTX, Max ([4]; 2 to 24 h, 56.5 μg single s.c.): 1190.0 µg/mmol
Urinary CTX, Median ([4]; 2 to 24 h, 56.5 μg single s.c.): 508.5 µg/mmol
Urinary CTX, Min ([4]; 2 to 24 h, 56.5 μg single s.c.): 238.0 µg/mmol
Urinary CTX, Max [4, 6]: 655.0 µg/mmol
Urinary CTX, Median [4, 6]: 351.0 µg/mmol
Urinary CTX, Min [4, 6]: 106.0 µg/mmol
Urinary CTX, Max [4, 7]: 972.0 µg/mmol
Urinary CTX, Median [4, 7]: 351.0 µg/mmol
Urinary CTX, Min [4, 7]: 142.0 µg/mmol
Any adverse event ([5]; 28.2 μg single s.c., n = 10): 10 (100) n (%)
Decreased appetite ([5]; 28.2 μg single s.c., n = 10): 1 (10) n (%)
Decreased blood pressure ([5]; 28.2 μg single s.c., n = 10): 1 (10) n (%)
Erythema ([5]; 28.2 μg single s.c., n = 10): 1 (10) n (%)
Muscle spasms ([5]; 28.2 μg single s.c., n = 10): 1 (10) n (%)
Palpitations ([5]; 28.2 μg single s.c., n = 10): 1 (10) n (%)
Positional vertigo ([5]; 28.2 μg single s.c., n = 10): 1 (10) n (%)
Rhinorrhea ([5]; 28.2 μg single s.c., n = 10): 1 (10) n (%)
Somnolence ([5]; 28.2 μg single s.c., n = 10): 1 (10) n (%)
Vomiting ([5]; 28.2 μg single s.c., n = 10): 1 (10) n (%)
Any adverse event ([5]; 56.5 μg single s.c., n = 10): 10 (100) n (%)
Conjunctival hyperemia ([5]; 56.5 μg single s.c., n = 10): 1 (10) n (%)
Decreased appetite ([5]; 56.5 μg single s.c., n = 10): 1 (10) n (%)
Eye pain ([5]; 56.5 μg single s.c., n = 10): 1 (10) n (%)
Headache ([5]; 56.5 μg single s.c., n = 10): 3 (30) n (%)
Hot flashes ([5]; 56.5 μg single s.c., n = 10): 1 (10) n (%)
Nasopharyngitis ([5]; 56.5 μg single s.c., n = 10): 1 (10) n (%)
Nausea ([5]; 56.5 μg single s.c., n = 10): 1 (10) n (%)
Pharynx discomfort ([5]; 56.5 μg single s.c., n = 10): 1 (10) n (%)
Rhinorrhea ([5]; 56.5 μg single s.c., n = 10): 1 (10) n (%)
Somnolence ([5]; 56.5 μg single s.c., n = 10): 5 (50) n (%)
Vomiting ([5]; 56.5 μg single s.c., n = 10): 1 (10) n (%)
severity and outcome of ADRs ([5]; 28.2 and 56.5 μg groups, most ADRs): mild and resolved without intervention
changes in laboratory values before or after administration ([5]; throughout the study duration): no significant changes
